# Test results reported in ChEMBL document CHEMBL1140608 (J Med Chem, 2007).
# pIC50: −log10 of the molar value.
# Columns and labels:
# [1] = molecular target: T1, ATP-dependent translocase ABCB1 (Homo sapiens, UniProt P08183); test: Inhibition of human Pgp in anthracycline-resistant K562 cells assessed as drug level causing maximal increase in nuclear concentration of pirarubicin relative to control; assay type: cell-based
# How it was run: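 Anthracycline-resistant erythroleukemia K562 cells were incubated with pirarubicin, and its uptake was followed by continuous spectrofluorometry (λex 480 nm, λem 590 nm). R is the fractional increase in nuclear pirarubicin with inhibitor: 0 without inhibitor, 1 when it equals sensitive cells. Rmax is the maximal achievable increase. [I]0.5 is the inhibitor concentration giving R = 0.5.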
# [2] = molecular target: T1, ATP-dependent translocase ABCB1; test: Inhibition of human Pgp in anthracycline-resistant K562 cells assessed as drug level causing half maximal increase in nuclear concentration of pirarubicin; assay type: cell-based; conditions: read-out: Activity
# T1 sequence (P08183 whole entry): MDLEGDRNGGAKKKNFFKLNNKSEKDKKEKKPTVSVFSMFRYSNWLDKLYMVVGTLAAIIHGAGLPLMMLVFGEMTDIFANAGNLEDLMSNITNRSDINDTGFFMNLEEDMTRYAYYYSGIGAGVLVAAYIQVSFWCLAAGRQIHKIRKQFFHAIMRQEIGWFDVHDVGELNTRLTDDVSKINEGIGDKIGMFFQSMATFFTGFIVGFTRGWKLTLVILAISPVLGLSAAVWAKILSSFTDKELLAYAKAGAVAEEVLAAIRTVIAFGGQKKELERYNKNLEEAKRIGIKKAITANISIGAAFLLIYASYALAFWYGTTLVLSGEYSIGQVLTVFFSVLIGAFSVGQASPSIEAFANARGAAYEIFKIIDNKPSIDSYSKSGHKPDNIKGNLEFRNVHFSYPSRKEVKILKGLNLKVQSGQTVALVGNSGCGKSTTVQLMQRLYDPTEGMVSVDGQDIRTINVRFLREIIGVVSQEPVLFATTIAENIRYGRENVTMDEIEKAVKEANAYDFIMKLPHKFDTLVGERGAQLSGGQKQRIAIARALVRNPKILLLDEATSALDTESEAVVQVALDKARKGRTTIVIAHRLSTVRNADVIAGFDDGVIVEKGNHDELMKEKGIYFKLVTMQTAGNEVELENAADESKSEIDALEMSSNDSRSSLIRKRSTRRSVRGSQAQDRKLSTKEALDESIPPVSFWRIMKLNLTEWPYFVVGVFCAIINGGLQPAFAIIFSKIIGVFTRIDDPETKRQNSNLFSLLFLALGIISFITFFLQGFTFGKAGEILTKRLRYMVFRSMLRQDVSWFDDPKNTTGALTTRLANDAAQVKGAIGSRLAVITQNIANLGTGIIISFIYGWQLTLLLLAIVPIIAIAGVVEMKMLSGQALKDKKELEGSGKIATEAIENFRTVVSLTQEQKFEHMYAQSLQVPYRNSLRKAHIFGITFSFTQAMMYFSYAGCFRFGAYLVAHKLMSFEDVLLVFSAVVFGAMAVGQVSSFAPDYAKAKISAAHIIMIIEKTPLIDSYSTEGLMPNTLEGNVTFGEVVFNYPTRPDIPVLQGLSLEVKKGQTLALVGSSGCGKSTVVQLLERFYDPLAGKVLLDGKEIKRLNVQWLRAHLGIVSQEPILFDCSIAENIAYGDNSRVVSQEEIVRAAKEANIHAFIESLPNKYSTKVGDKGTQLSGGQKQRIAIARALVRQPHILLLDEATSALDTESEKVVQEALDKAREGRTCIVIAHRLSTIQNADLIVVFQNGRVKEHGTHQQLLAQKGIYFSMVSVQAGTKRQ
SMILES,Activity [1],pIC50 [2]
COc1cc(/C=C/C(=O)OC2CCC(N(C)C3CCC(OC(=O)c4cc(OC)c(OC)c(OC)c4)CC3)CC2)cc(OC)c1OC (mixture of isomers; cis),0.85,7.05
COc1cc(C(=O)OC2CCC(N(C)C3CCC(OC(=O)c4c5ccccc5cc5ccccc45)CC3)CC2)cc(OC)c1OC (mixture of isomers; cis),0.95,6.52
COc1cc(/C=C/C(=O)OCCCN(C)CCCOC(=O)c2cc(OC)c(OC)c(OC)c2)cc(OC)c1OC,0.9,6.22
COc1cc(C(=O)OC2CCC(N(C)C3CCC(OC(=O)c4c5ccccc5cc5ccccc45)CC3)CC2)cc(OC)c1OC (trans isomer),0.88,6.52
COc1cc(C(=O)OCCCN(C)CCCOC(=O)c2c3ccccc3cc3ccccc23)cc(OC)c1OC,0.71,6.55
COc1cc(C(=O)OC2CCC(N(C)C3CCC(OC(=O)c4c5ccccc5cc5ccccc45)CC3)CC2)cc(OC)c1OC (mixture of isomers; trans),0.78,6.80
COc1cc(C(=O)OC2CCC(N(C)C3CCC(OC(=O)c4c5ccccc5cc5ccccc45)CC3)CC2)cc(OC)c1OC (stereo in doubt),0.79,6.74
COc1cc(/C=C/C(=O)OC2CCC(N(C)C3CCC(OC(=O)c4cc(OC)c(OC)c(OC)c4)CC3)CC2)cc(OC)c1OC (mixture of isomers; trans),0.98,8.00
COc1cc(/C=C/C(=O)OC2CCC(N(C)C3CCC(OC(=O)c4cc(OC)c(OC)c(OC)c4)CC3)CC2)cc(OC)c1OC (stereo in doubt),0.81,6.49
COc1cc(/C=C/C(=O)OC2CCC(N(C)C3CCC(OC(=O)c4cc(OC)c(OC)c(OC)c4)CC3)CC2)cc(OC)c1OC (cis isomer),0.8,7.52
